Data taken from ChEMBL document CHEMBL4689842, “EUbOPEN Chemogenomics Library wave 1” (2021).

Tested on: Fibroblast
Assay: Multiplex assay against human fibroblast
Assay type: toxicity, cell-based
Procedure, shortened: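 On a CQ1 microscope at 37°C and 5% CO2, live cells were imaged after compound addition. They had been stained at seeding with Hoechst33342, BioTracker Green Microtubule Cytoskeleton Dye, MitoTracker Red and Annexin V Alexa Fluor 680. CellPathfinder machine-learning gating assigned cells to Hoechst high-intensity objects or normal cells, normal cells to healthy, pyknosed or fragmented nuclei, and pyknosed cells to mitotic or apoptotic. Tubulin, mitochondrial-mass and membrane-permeability phenotypes are per cents of healthy-nucleus cells.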

[1] = 12 h, 1 µM, compound concentration 1 uM, replicate 1
[2] = 12 h, 1 µM, compound concentration 1 uM, replicate 2
[3] = 12 h, 10 µM, compound concentration 10 uM, replicate 1
[4] = 12 h, 10 µM, compound concentration 10 uM, replicate 2
[5] = 24 h, 1 µM, compound concentration 1 uM, replicate 1
[6] = 24 h, 1 µM, compound concentration 1 uM, replicate 2
[7] = 24 h, 10 µM, compound concentration 10 uM, replicate 1
[8] = 24 h, 10 µM, compound concentration 10 uM, replicate 2
[9] = 48 h, 1 µM, compound concentration 1 uM, replicate 1
[10] = 48 h, 1 µM, compound concentration 1 uM, replicate 2
[11] = 48 h, 10 µM, compound concentration 10 uM, replicate 1
[12] = 48 h, 10 µM, compound concentration 10 uM, replicate 2

Compound: CCOc1cc(C(=O)N2CCC(N3CCN(C)CC3)CC2)ccc1Nc1ncc2c(n1)N(C1CCCC1)c1ccccc1C(=O)N2C
- Population Apoptotic (%) [1]: 57%
- Population Fragmented Nuclei (%) [1]: 27%
- Population Healthy Nuclei (%) [1]: 42%
- Population Hoechst High Intensity Objects (%) [1]: 13%
- Population Membrane Permeable-Phenotype (%) [1]: 19%
- Population Mitochondria Different-Phenotype (%) [1]: 27%
- Population Mitotic Cells (%) [1]: 42%
- Population Normal (%) [1]: 86%
- Population Pyknosed Nuclei (%) [1]: 30%
- Population Tubulin-Different-Phenotype (%) [1]: 60%
- Total Cell Count [1]: 200
- Population Apoptotic (%) [2]: 75%
- Population Fragmented Nuclei (%) [2]: 6%
- Population Healthy Nuclei (%) [2]: 80%
- Population Hoechst High Intensity Objects (%) [2]: 10%
- Population Membrane Permeable-Phenotype (%) [2]: 4%
- Population Mitochondria Different-Phenotype (%) [2]: 76%
- Population Mitotic Cells (%) [2]: 25%
- Population Normal (%) [2]: 89%
- Population Pyknosed Nuclei (%) [2]: 12%
- Population Tubulin-Different-Phenotype (%) [2]: 48%
- Total Cell Count [2]: 67
- Population Apoptotic (%) [3]: 58%
- Population Fragmented Nuclei (%) [3]: 30%
- Population Healthy Nuclei (%) [3]: 44%
- Population Hoechst High Intensity Objects (%) [3]: 19%
- Population Membrane Permeable-Phenotype (%) [3]: 20%
- Population Mitochondria Different-Phenotype (%) [3]: 56%
- Population Mitotic Cells (%) [3]: 41%
- Population Normal (%) [3]: 80%
- Population Pyknosed Nuclei (%) [3]: 25%
- Population Tubulin-Different-Phenotype (%) [3]: 86%
- Total Cell Count [3]: 84
- Population Apoptotic (%) [4]: 92%
- Population Fragmented Nuclei (%) [4]: 21%
- Population Healthy Nuclei (%) [4]: 50%
- Population Hoechst High Intensity Objects (%) [4]: 6%
- Population Membrane Permeable-Phenotype (%) [4]: 93%
- Population Mitochondria Different-Phenotype (%) [4]: 97%
- Population Mitotic Cells (%) [4]: 7%
- Population Normal (%) [4]: 93%
- Population Pyknosed Nuclei (%) [4]: 27%
- Population Tubulin-Different-Phenotype (%) [4]: 100%
- Total Cell Count [4]: 69
- Population Apoptotic (%) [5]: 62%
- Population Fragmented Nuclei (%) [5]: 29%
- Population Healthy Nuclei (%) [5]: 49%
- Population Hoechst High Intensity Objects (%) [5]: 11%
- Population Membrane Permeable-Phenotype (%) [5]: 12%
- Population Mitochondria Different-Phenotype (%) [5]: 17%
- Population Mitotic Cells (%) [5]: 37%
- Population Normal (%) [5]: 88%
- Population Pyknosed Nuclei (%) [5]: 20%
- Population Tubulin-Different-Phenotype (%) [5]: 42%
- Total Cell Count [5]: 205
- Population Apoptotic (%) [6]: 22%
- Population Fragmented Nuclei (%) [6]: 16%
- Population Healthy Nuclei (%) [6]: 72%
- Population Hoechst High Intensity Objects (%) [6]: 5%
- Population Membrane Permeable-Phenotype (%) [6]: 5%
- Population Mitochondria Different-Phenotype (%) [6]: 65%
- Population Mitotic Cells (%) [6]: 77%
- Population Normal (%) [6]: 94%
- Population Pyknosed Nuclei (%) [6]: 11%
- Population Tubulin-Different-Phenotype (%) [6]: 27%
- Total Cell Count [6]: 71
- Population Apoptotic (%) [7]: 76%
- Population Fragmented Nuclei (%) [7]: 41%
- Population Healthy Nuclei (%) [7]: 26%
- Population Hoechst High Intensity Objects (%) [7]: 28%
- Population Membrane Permeable-Phenotype (%) [7]: 21%
- Population Mitochondria Different-Phenotype (%) [7]: 85%
- Population Mitotic Cells (%) [7]: 23%
- Population Normal (%) [7]: 71%
- Population Pyknosed Nuclei (%) [7]: 32%
- Population Tubulin-Different-Phenotype (%) [7]: 92%
- Total Cell Count [7]: 74
- Population Apoptotic (%) [8]: 88%
- Population Fragmented Nuclei (%) [8]: 10%
- Population Healthy Nuclei (%) [8]: 30%
- Population Hoechst High Intensity Objects (%) [8]: 11%
- Population Membrane Permeable-Phenotype (%) [8]: 100%
- Population Mitochondria Different-Phenotype (%) [8]: 96%
- Population Mitotic Cells (%) [8]: 11%
- Population Normal (%) [8]: 88%
- Population Pyknosed Nuclei (%) [8]: 59%
- Population Tubulin-Different-Phenotype (%) [8]: 100%
- Total Cell Count [8]: 85
- Population Apoptotic (%) [9]: 78%
- Population Fragmented Nuclei (%) [9]: 37%
- Population Healthy Nuclei (%) [9]: 51%
- Population Hoechst High Intensity Objects (%) [9]: 15%
- Population Membrane Permeable-Phenotype (%) [9]: 13%
- Population Mitochondria Different-Phenotype (%) [9]: 8%
- Population Mitotic Cells (%) [9]: 21%
- Population Normal (%) [9]: 84%
- Population Pyknosed Nuclei (%) [9]: 10%
- Population Tubulin-Different-Phenotype (%) [9]: 43%
- Total Cell Count [9]: 213
- Population Apoptotic (%) [10]: 100%
- Population Fragmented Nuclei (%) [10]: 29%
- Population Healthy Nuclei (%) [10]: 67%
- Population Hoechst High Intensity Objects (%) [10]: 18%
- Population Membrane Permeable-Phenotype (%) [10]: 14%
- Population Mitochondria Different-Phenotype (%) [10]: 20%
- Population Mitotic Cells (%) [10]: 0%
- Population Normal (%) [10]: 81%
- Population Pyknosed Nuclei (%) [10]: 3%
- Population Tubulin-Different-Phenotype (%) [10]: 63%
- Total Cell Count [10]: 116
- Population Apoptotic (%) [11]: 88%
- Population Fragmented Nuclei (%) [11]: 35%
- Population Healthy Nuclei (%) [11]: 26%
- Population Hoechst High Intensity Objects (%) [11]: 25%
- Population Membrane Permeable-Phenotype (%) [11]: 33%
- Population Mitochondria Different-Phenotype (%) [11]: 41%
- Population Mitotic Cells (%) [11]: 11%
- Population Normal (%) [11]: 75%
- Population Pyknosed Nuclei (%) [11]: 37%
- Population Tubulin-Different-Phenotype (%) [11]: 66%
- Total Cell Count [11]: 60
- Population Apoptotic (%) [12]: 93%
- Population Fragmented Nuclei (%) [12]: 34%
- Population Healthy Nuclei (%) [12]: 46%
- Population Hoechst High Intensity Objects (%) [12]: 32%
- Population Membrane Permeable-Phenotype (%) [12]: 5%
- Population Mitochondria Different-Phenotype (%) [12]: 78%
- Population Mitotic Cells (%) [12]: 6%
- Population Normal (%) [12]: 67%
- Population Pyknosed Nuclei (%) [12]: 18%
- Population Tubulin-Different-Phenotype (%) [12]: 89%
- Total Cell Count [12]: 120
